The results in this text go back to ChEMBL document CHEMBL1139669, “8-Fluoroimidazo[1,2-a]pyridine: synthesis, physicochemical properties and evaluation as a bioisosteric replacement for imidazo[1,2-a]pyrimidine in an allosteric modulator ligand of the GABA A receptor” (Bioorg Med Chem Lett, 2006).

Structures are written as SMILES.

The target in data set [1] is GABA-A receptor; alpha-3/beta-3/gamma-2 (Homo sapiens) (UniProt P18507+P28472+P34903). The data set can be described thus: Efficacy against GABA-Aalpha3 receptor plus beta-3-gamma-2 expressed in mouse L(tk-) cells relative to chlorodiazepoxide by chlorine flux assay. The format is functional, cell-based. The method in brief:
(§1)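 Human GABA-A αxβ3γ2 receptors (α1 or α3) stably expressed in mouse LTK fibroblasts. ³⁶Cl⁻ flux assay with drug at 1000× Ki and GABA at EC20. Efficacy expressed relative to the maximal response of the full agonist chlordiazepoxide. Means of at least 7 determinations.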

Data set [2] addresses T1, GABA-A receptor; alpha-3/beta-3/gamma-2 (Homo sapiens, UniProt P18507+P28472+P34903).
T1 sequence (P18507 whole entry): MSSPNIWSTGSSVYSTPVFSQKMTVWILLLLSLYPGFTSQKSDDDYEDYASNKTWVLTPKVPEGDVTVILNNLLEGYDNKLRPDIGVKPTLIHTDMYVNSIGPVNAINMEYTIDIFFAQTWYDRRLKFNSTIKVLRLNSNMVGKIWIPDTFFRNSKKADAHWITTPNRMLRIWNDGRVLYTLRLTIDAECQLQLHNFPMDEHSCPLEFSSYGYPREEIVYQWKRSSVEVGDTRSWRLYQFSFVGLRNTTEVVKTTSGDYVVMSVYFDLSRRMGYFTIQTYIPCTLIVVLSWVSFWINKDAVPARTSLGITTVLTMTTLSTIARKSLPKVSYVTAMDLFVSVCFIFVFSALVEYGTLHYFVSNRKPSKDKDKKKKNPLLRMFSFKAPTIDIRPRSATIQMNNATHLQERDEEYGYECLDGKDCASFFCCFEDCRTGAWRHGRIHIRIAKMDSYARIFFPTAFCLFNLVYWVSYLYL
T1 sequence (P28472 whole entry): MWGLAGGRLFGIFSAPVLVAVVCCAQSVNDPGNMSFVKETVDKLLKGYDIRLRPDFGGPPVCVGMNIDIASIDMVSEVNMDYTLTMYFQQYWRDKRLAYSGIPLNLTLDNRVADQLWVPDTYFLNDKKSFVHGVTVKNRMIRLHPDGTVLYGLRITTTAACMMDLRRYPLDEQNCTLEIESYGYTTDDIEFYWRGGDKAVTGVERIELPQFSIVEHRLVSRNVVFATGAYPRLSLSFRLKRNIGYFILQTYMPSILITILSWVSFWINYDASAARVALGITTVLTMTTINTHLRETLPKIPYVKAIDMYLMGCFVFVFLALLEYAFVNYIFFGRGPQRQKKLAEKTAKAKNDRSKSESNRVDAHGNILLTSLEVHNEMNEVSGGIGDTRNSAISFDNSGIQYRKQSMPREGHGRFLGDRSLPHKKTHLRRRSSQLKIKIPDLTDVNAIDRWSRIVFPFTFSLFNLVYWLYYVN
T1 sequence (P34903 whole entry): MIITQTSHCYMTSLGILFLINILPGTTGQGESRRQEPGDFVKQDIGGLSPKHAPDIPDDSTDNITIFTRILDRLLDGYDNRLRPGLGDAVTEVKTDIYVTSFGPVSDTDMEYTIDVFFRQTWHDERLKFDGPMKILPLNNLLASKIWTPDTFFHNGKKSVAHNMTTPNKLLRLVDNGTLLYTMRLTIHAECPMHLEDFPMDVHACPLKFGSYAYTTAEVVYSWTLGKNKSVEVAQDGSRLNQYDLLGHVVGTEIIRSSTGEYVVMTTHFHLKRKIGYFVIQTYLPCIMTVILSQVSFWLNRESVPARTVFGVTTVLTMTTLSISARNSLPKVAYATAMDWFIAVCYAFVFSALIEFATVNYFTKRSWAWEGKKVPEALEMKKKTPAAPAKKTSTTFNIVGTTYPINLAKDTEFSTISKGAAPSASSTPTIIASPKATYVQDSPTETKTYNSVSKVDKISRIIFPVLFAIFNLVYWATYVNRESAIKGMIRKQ
The data set can be described thus: Displacement of [3H]Ro 15-1788 from human GABA-Aalpha3 receptor plus beta-3-gamma-2 expressed in mouse L(tk-) cells. Type of data set: cell-based. The method in brief: (§2)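 Competition binding against [³H]Ro15-1788 used at twice its Kd, with human GABA-A αxβ3γ2 receptors (α1 or α3) stably expressed in mouse LTK fibroblasts. Ki was calculated by Cheng-Prusoff from the inhibition curves. Values are means of three determinations.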
(In general: Loss of bound radioactivity is the signal in a displacement assay; it reports binding, not function.)

In data set [3] the target is T2, GABA-A receptor; alpha-1/beta-3/gamma-2 (Homo sapiens, UniProt P14867+P18507+P28472).
T2 sequence (P14867 whole entry): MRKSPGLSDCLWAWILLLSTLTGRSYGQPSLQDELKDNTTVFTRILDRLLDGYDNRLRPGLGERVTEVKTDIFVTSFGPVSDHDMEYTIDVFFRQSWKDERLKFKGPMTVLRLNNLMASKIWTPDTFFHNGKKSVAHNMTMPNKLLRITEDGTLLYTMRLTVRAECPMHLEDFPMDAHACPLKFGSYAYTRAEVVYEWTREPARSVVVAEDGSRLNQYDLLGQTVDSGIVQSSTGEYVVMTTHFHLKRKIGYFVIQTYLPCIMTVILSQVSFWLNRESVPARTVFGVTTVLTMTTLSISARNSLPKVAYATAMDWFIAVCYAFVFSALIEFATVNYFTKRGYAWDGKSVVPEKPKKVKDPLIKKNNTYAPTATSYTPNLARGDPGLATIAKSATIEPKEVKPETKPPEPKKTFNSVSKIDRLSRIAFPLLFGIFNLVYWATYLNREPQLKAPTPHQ
T2 sequence (P18507 whole entry): T1 sequence (P18507 whole entry)
T2 sequence (P28472 whole entry): T1 sequence (P28472 whole entry)
The data set can be described thus: Displacement of [3H]Ro 15-1788 from human GABA-Aalpha1 receptor plus beta-3-gamma-2 expressed in mouse L(tk-) cells. Type of data set: cell-based. The method in brief:
as §2

Data set [4] concerns the target T3, GABA-A receptor; alpha-1/beta-3/gamma-2 (Homo sapiens) (UniProt P14867+P18507+P28472). The data set can be described thus: Efficacy against GABA-Aalpha1 receptor plus beta-3-gamma-2 expressed in mouse L(tk-) cells relative to chlorodiazepoxide by electrophysiology method. The format is functional, cell-based. The method in brief:
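Human GABA-A α1β3γ2 receptors stably expressed in mouse LTK fibroblasts. Electrophysiology measured maximum modulation of the GABA EC20 response, expressed relative to the maximal response of the full agonist chlordiazepoxide. Means of at least 5 determinations.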

A short description of data set [5]: Distribution coefficient, log D at pH 7.4. The note with it: octanol/water. The format is physicochemical. The method in brief:
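Shake-flask partitioning between octanol and pH 7.4 aqueous buffer, shaken 20 min. logD7.4 is taken as the ratio of concentrations in octanol and in buffer.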

The nature of data set [6]: Dissociation constant, pKa of the compound. The format is physicochemical. The method in brief:
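pKa determined from changes in the UV chromophore during a pH titration.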

The target in data set [7] is T3, GABA-A receptor; alpha-1/beta-3/gamma-2 (Homo sapiens). The data set can be described thus: Efficacy against GABA-Aalpha1 receptor plus beta3gamma2 expressed in mouse L(tk-) cells relative to chlorodiazepoxide by chlorine flux assay. Type of data set: functional, cell-based. The method in brief:
as §1

Broadly, the Ki is a measure of affinity in units of concentration, obtained from inhibition or displacement. `CC(C)(O)c1ccn2c(-c3ccc(F)c(-c4ccccc4C#N)c3)cnc2n1`: the Efficacy in data set [1] stood at 79%; in data set [4] it was 60%. In addition, the inhibition constant (Ki) is 0.47 nM in data set [2] and 0.71 nM in data set [3].
The logD is lipophilicity at a set pH, counting ionised and neutral species. A lower logD goes with lower lipophilicity. By pKa is commonly meant the pH at which an ionisable group is half protonated. A high value points to a group that holds its proton tightly. Consider `c1ccn2ccnc2c1`, for which the logD in data set [5] turned out to be 0.8. In data set [6], this compound came in with a pKa of 6.9.
As to `CC(C)(O)c1ccn2c(-c3ccc(F)c(-c4ccccc4C#N)c3)cnc2c1F`, the Efficacy in data set [1] amounted to 104%; in data set [4], 34%. For the same compound, the values for the inhibition constant (Ki) in data set [2] and in data set [3] were 0.32 nM and 0.2 nM, respectively.
In turn, `CC(C)(O)c1ccn2ccnc2c1` showed a log distribution coefficient (logD) in data set [5] of 0.6. The compound also had a pKa in data set [6] of 7.2.
`Fc1cccn2ccnc12`: the logD in data set [5] worked out at 0.9. The compound further displayed a pKa in data set [6] of 4.9.
For `c1cnc2nccn2c1` the same measures were -0.2 and 4.9.
For `CC(C)(O)c1ccn2c(-c3ccc(F)c(-c4ccccc4C#N)c3)cnc2c1`, the Efficacy was determined as 61% in data set [1] and 35% in data set [7]. The inhibition constant (Ki) in data set [2] turned out to be 5.16 nM; in data set [3], 4.35 nM.
As for `CC(C)(O)c1ccn2ccnc2c1F`, in data set [5], the log distribution coefficient (logD) came to 1.1. The same compound showed a pKa in data set [6] of 5.4.
`CC(C)(O)c1ccn2ccnc2n1`: the logD in data set [5] worked out at 0.1. The pKa in data set [6] stood at 5.4.
